According to ChEMBL document CHEMBL1914330 (Eur J Med Chem, 2011):
pIC50: −log10 of the molar value. Active and inactive are the calls of the source. No cut-off for these calls is given here.

Key:
[1] = test system: HeLa; assay: Induction of apoptosis in human HeLa cells assessed as accumulation of late apoptotic cells after 24 hrs by Annexin-V-FITC/propidium iodide staining-based flow cytometric analysis; assay type: functional, cell-based
Summary of the method: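 HeLa cells treated for 24 or 48 h, then labelled with annexin-V-FITC and PI. Analysed by flow cytometry with excitation at 488 nm and emission at 525 nm (FITC) and 585 nm (PI). Quadrants scored as live, early apoptotic, late apoptotic or necrotic. Mean ± SEM of four independent experiments.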

[2] = test system: HeLa; assay: Induction of apoptosis in human HeLa cells assessed as ROS production at 0.25 to 5 uM after 24 to 48 hrs by H2-DCFDA-staining-based flow cytometric analysis; assay type: functional, cell-based
Summary of the method: (§1)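 HeLa cells treated 24 or 48 h, trypsinized and resuspended in HBSS containing HE (2.5 µM) or H₂DCFDA (0.1 µM). Incubated 10 min at 37 °C, resuspended in HBSS, and ROS read by flow cytometry. Mean ± SEM of three independent experiments.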

[3] = test system: HeLa; assay: Induction of cell cycle arrest at G2/M phase in human HeLa cells assessed as increase in cyclin B1 expression at 0.25 to 5 uM after 24 hrs by Western blot analysis; assay type: functional, cell-based
Summary of the method: (§2)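 HeLa cells treated for 24 or 48 h were washed in cold PBS and lysed on ice for 30 min. Lysates were cleared at 15,000 × g, run on SDS-PAGE and blotted. Membranes were probed 2 h at room temperature with antibodies to the target protein, then peroxidase secondary and ECL. Blots were reprobed for β-actin as loading control.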

[4] = test system: HeLa; assay: Induction of cell cycle arrest at G2/M phase in human HeLa cells assessed as disappearance of Cdc25C expression at 0.25 to 5 uM after 48 hrs by Western blot analysis; assay type: functional, cell-based; summary of the method: as §2
[5] = Antiproliferative activity against human taxol-resistant A549-T12 cells after 72 hrs by MTT assay; assay type: functional, cell-based; settings: A549, 72 h
Summary of the method: (§3)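 Cells seeded at 8 × 10³ per well in complete medium and exposed to a range of compound concentrations at 37 °C for 72 h. Viability read by MTT test. IC50 taken as the concentration inhibiting proliferation by 50%.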

[6] = test system: LoVo; assay: Ratio of IC50 for doxorubicin-resistant human LoVo cells to IC50 for human LoVo cells; assay type: functional
[7] = test system: HeLa; assay: Induction of apoptosis in human HeLa cells assessed as caspase-3 activation at 0.25 to 5 uM by flow cytometry; settings: TDE = time-dependent effect
[8] = species on record: Bos taurus; assay: Displacement of [3H]colchicine from bovine brain tubulin at 5 uM by DEAE-cellulose filter method
Summary of the method: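 Inhibition of [³H]colchicine binding to bovine brain tubulin. Reaction mixtures held 1 µM tubulin, 5 µM [³H]colchicine and 5 µM test compound.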

[9] = test system: HT-29; assay: Cytotoxicity against human HT-29 cells; assay type: functional, cell-based
[10] = test system: L1210; assay: Antiproliferative activity against mouse L1210 cells after 2 days by coulter counter analysis; assay type: functional, cell-based; settings: L1210, 48 h
Summary of the method: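 Cells suspended at 300,000–500,000 cells/mL and mixed 1:1 with diluted compound. Incubated at 37 °C for two days, then counted with a Coulter counter. IC50 is the concentration inhibiting proliferation by 50%, as mean ± SE from dose-response curves of at least three independent experiments.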

[11] = test system: Mus musculus; assay: Toxicity in nude BALB/c mouse xenografted with human HT-29 cells assessed as weight changes at 100 mg/kg, ip administered 3 times per week for 1 week; assay type: organism-based; set-up: dose 100 mg/kg, route intraperitoneal; settings: in vivo, 168 h
Summary of the method: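 HT-29 cells in log phase, suspended at 1 × 10⁷ cells/mL in serum-free RPMI 1640, 0.2 mL injected subcutaneously into the back of nude mice. At about 300 mm³, mice were randomised to vehicle or treatment groups (six per group). The compound was given in DMSO by i.p. injection at 0.01 mL/g body weight. Body weight was recorded on set days; mice were euthanised after 23 days.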

[12] = test system: A549; assay: Ratio of IC50 for taxol-resistant human A549-T12 cells to IC50 for human A549 cells; assay type: functional
[13] = test system: LoVo; assay: Antiproliferative activity against human LoVo cells after 72 hrs by MTT assay; assay type: functional, cell-based; summary of the method: as §3
[14] = test system: HeLa; assay: Induction of cell cycle arrest at G2/M phase in human HeLa cells assessed as decrease in Cdc2 phosphorylation at Tyr15 at 0.25 to 5 uM after 24 hrs by Western blot analysis; assay type: functional, cell-based; summary of the method: as §2
[15] = test system: HeLa; assay: Cell cycle arrest in human HeLa cells at G2/M phase after 24 hrs by propidium iodide staining-based flow cytometry; assay type: functional
Summary of the method: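 HeLa cells treated for 24 h over 0.06–0.5 µM. Cells fixed in ice-cold 70% ethanol, lysed with buffer containing RNase A and 0.1% Triton X-100, and stained with PI. DNA content read by flow cytometry, including the sub-G1 fraction. Mean ± SEM of three independent experiments.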

[16] = test system: HeLa; assay: Induction of cell cycle arrest at G2/M phase in human HeLa cells assessed as decrease in Cdc25C expression at 0.25 to 5 uM after 24 hrs by Western blot analysis; assay type: functional, cell-based; summary of the method: as §2
[17] = test system: HeLa; assay: Effect on Bax protein expression in human HeLa cells at 0.25 to 0.5 uM after 24 to 48 hrs by Western blot analysis; assay type: functional, cell-based; summary of the method: as §2
[18] = test system: HeLa; assay: Effect on Bcl2 protein expression in human HeLa cells at 0.25 to 0.5 uM after 24 hrs by Western blot analysis; assay type: functional, cell-based; summary of the method: as §2
[19] = test system: HeLa; assay: Induction of apoptosis in human HeLa cells assessed as ROS production at 0.25 to 5 uM after 24 to 48 hrs by hydroethidine-staining-based flow cytometric analysis; assay type: functional, cell-based; summary of the method: as §1
[20] = test system: HeLa; assay: Induction of cell cycle arrest at G2/M phase in human HeLa cells assessed as decrease in cyclin B1 expression at 0.25 to 5 uM after 48 hrs by Western blot analysis; assay type: functional, cell-based; summary of the method: as §2

COc1cc(C(=O)c2sc(N3CCCC3)nc2N)cc(OC)c1OC
Activity [1]: Dose-dependent effect | Activity [2]: Active | Activity [3]: Active | Activity [4]: Active | pIC50 [5]: 6.80 | Ratio IC50 [6]: 4.3 | Activity [7]: tde | inhibition [8]: 67% | pIC50 [9]: 7.70 | pIC50 [10]: 6.43 | Activity [11]: Non-toxic | Ratio IC50 [12]: 4.3 | pIC50 [13]: 7.00 | Activity [14]: Active | Activity [15]: Dose-dependent effect | Activity [16]: Active | Activity [17]: inactive | Activity [18]: inactive | Activity [19]: Active | Activity [20]: inactive
